Series [1] has as its target T1, Cannabinoid receptor 1 (Homo sapiens, UniProt P21554). Kind of series: Agonist activity at human CB1 receptor expressed in CHO cells co-expressing Galpha16 assessed as increase in calcium mobilization at 10 uM measured at 1 sec interval for 90 secs by calcium-5 dye based FLIPR assay relative to CP55,940. In kind it is cell-based. As to conditions: 0.025 h. (A change in cytosolic calcium serves as a functional read-out for many receptors and channels.)

The target in series [2] is T2, Cannabinoid receptor 2 (Homo sapiens, UniProt P34972). Kind of series: Antagonist activity at human CB2 receptor expressed in CHO cells co-expressing Galpha16 assessed as inhibition of CP55,940-induced calcium mobilization at 10 uM preincubated for 15 mins followed by CP55,490 addition measured at 1 sec interval for 90 secs by calcium-5 dye based FLIPR assay relative to CP55,940. In kind it is functional, cell-based.

Series [3] addresses T2, Cannabinoid receptor 2. Kind of series: Agonist activity at human CB2 receptor expressed in CHO cells co-expressing Galpha16 assessed as increase in calcium mobilization at 10 uM measured at 1 sec interval for 90 secs by calcium-5 dye based FLIPR assay relative to CP55,940. Type of series: functional, cell-based. A digest of the protocol:
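CB2 agonist screen in stable human CB2-CHO-RD-HGA16 cells. Cells were Calcium 5 dye-loaded for 45 min at 37 °C in HBSS/HEPES/probenecid buffer, pH 7.4, and pretreated with vehicle. FLIPR Tetra then added compound at a single concentration. Fluorescence (485/525 nm) was expressed as % of CP55,940 Emax.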

Series [4] addresses Cannabinoid receptor 1 (Mus musculus, UniProt P47746). Kind of series: Allosteric modulation of CB1 receptor in CD-1 mouse cerebellar membranes assessed as inhibition of CP55,940-induced [35S]GTPgammaS binding after 60 mins. Type of series: functional, cell membranes, Cerebellum, Membrane. A digest of the protocol:
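They were preincubated 10 min with adenosine deaminase (3 U/ml) in buffer containing 1 mg/ml BSA, then incubated 60 min at 30 °C with 30 µM GDP, 0.1 nM [35S]GTPγS, 100 nM CP55,940 and compound (0.1% DMSO). Nonspecific binding was measured with 30 µM GTPγS. Read-out was filtration.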

Series [5] addresses T2, Cannabinoid receptor 2. Kind of series: Antagonist activity at human CB2 receptor expressed in CHO cells co-expressing Galpha16 assessed as inhibition of CP55,940-induced calcium mobilization preincubated for 15 mins followed by CP55,490 addition measured at 1 sec interval for 90 secs by calcium-5 dye based FLIPR assay. In kind it is functional, cell-based.
Series [6] concerns the target Cannabinoid receptor 1 (Mus musculus) (UniProt P47746). Kind of series: PAM antagonist activity at CB1 receptor in CD-1 mouse cerebellar membranes assessed as increase in [3H]CP55,940 binding after 90 mins relative to control. As to conditions: Cerebellum, Membrane. The arrangement: scale not given: the % may be the effect or the level left.
The target is the same in series [7]. Kind of series: PAM antagonist activity at CB1 receptor in CD-1 mouse cerebellar membranes assessed as inhibition of CP55,940-induced [35S]GTPgammaS binding after 60 mins. To be noted: Cerebellum, Membrane. (GTPγS is a poorly hydrolysed GTP analogue; its binding reports G protein activation.)
The test system of series [8] is Liver. Kind of series: (§1) Half life in rat liver microsomes in presence of NADPH by LC-MS/MS analysis. Type of series: ADME, microsome. As to conditions: microsomes. A digest of the protocol:
(§2)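 Compound was incubated at 37 °C with rat liver microsomes (0.5 mg/mL protein) in 100 mM potassium phosphate, pH 7.4, with 1 mM NADPH. Samples were taken at 0, 5, 15, 30 and 45 min and quenched 1:1 with ice-cold stop solution containing labetalol. Half-life and clearance are mean ± SD of two independent experiments.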
On the technique in general: Liver microsomes are a subcellular fraction often used to study metabolism.

The target in series [9] is T1, Cannabinoid receptor 1. Kind of series: PAM antagonist activity at human CB1 receptor expressed in CHO cells co-expressing Galpha16 assessed as inhibition of CP55,940-induced calcium mobilization up to 100 nM preincubated for 15 mins followed by CP55,490 addition measured at 1 sec interval for 90 secs by calcium-5 dye based FLIPR assay. Type of series: functional, cell-based.

The test system of series [10] is Liver. Kind of series: Clearance in rat liver microsomes in presence of NADPH by LC-MS/MS analysis. In kind it is ADME, microsome. In outline:
as §2

Series [11] concerns Rattus norvegicus. Kind of series: Reduction in cocaine-induced reinstatement of cocaine seeking behavior in Sprague-Dawley rat at 10 mg/kg pretreated for 10 mins followed by cocaine treatment on day following last extinction session. Type of series: functional, organism-based. A digest of the protocol:
(§3)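 Adult male Sprague-Dawley rats (280-300 g) with jugular catheters self-administered cocaine (0.75 mg/kg/infusion, FR1 rising to FR5) in 2-hr daily sessions for 14 days, followed by extinction. On the day after the last extinction session, compound was given 10 min before a cocaine prime (10 mg/kg i.p.). Active lever presses were counted over the 2-hr reinstatement session.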

Series [12] addresses Cannabinoid receptor 1 (Rattus norvegicus, UniProt P20272). Kind of series: Allosteric modulation of CB1 receptor in rat cerebellar membranes assessed as inhibition of CP55,940-induced [35S]GTPgammaS binding. In kind it is functional, cell membranes, Cerebellum, Membrane.
Series [13] is described as follows: as §1. In kind it is ADME, microsome. To be noted: liver microsomes. A digest of the protocol: as §2
Series [14] deals with Rattus norvegicus. Kind of series: Reduction in cocaine-induced reinstatement of cocaine seeking behavior in Sprague-Dawley rat at 30 mg/kg pretreated for 10 mins followed by cocaine treatment on day following last extinction session. In kind it is functional, organism-based. In outline: as §3

Active and inactive are the calls of the source.

T1 sequence (P21554 whole entry): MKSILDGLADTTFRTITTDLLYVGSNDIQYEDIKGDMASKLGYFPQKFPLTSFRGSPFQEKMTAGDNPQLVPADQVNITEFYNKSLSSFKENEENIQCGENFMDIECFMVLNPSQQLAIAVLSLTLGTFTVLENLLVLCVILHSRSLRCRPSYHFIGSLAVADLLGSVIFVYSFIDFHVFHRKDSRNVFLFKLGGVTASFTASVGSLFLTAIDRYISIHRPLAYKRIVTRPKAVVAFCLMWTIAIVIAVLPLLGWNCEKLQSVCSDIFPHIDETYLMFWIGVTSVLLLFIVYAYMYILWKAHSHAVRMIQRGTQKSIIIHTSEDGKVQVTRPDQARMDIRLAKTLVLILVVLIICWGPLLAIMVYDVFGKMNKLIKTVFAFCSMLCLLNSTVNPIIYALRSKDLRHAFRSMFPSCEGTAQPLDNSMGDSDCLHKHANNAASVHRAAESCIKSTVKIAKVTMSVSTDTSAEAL
T2 sequence (P34972 whole entry): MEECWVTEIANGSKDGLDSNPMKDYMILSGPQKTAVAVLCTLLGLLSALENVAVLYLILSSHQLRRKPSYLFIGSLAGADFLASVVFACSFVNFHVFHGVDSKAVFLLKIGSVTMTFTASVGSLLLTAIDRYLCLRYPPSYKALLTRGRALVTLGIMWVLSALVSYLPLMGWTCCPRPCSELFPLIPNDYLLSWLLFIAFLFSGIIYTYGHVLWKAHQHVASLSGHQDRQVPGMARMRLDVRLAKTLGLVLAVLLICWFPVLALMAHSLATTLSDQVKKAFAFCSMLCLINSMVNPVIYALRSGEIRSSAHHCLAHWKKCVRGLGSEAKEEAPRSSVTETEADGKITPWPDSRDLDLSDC
Chain of Cannabinoid receptor 1 (Mus musculus) (P47746 whole entry, looked up): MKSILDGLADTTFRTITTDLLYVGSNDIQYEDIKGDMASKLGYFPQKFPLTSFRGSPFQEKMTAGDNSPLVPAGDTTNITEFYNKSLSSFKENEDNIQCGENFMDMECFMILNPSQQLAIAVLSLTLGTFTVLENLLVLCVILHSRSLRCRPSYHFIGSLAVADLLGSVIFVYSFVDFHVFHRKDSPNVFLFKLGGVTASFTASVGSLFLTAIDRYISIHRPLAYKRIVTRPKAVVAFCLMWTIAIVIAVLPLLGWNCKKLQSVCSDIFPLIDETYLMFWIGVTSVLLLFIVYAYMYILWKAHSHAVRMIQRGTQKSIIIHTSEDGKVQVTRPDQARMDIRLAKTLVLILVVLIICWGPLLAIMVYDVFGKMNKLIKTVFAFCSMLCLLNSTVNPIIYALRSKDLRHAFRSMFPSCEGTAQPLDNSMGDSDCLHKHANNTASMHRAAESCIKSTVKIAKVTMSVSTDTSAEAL
Chain of Cannabinoid receptor 1 (Rattus norvegicus, UniProt P20272) (P20272 whole entry): as the sequence (P47746 whole entry, looked up) above, with D95E counted along it
Chain of Cannabinoid receptor 1 (Mus musculus, UniProt P47746) (P47746 whole entry): as the sequence (P47746 whole entry, looked up) above

The Emax is the greatest response seen or fitted, relative to the assay's reference. In the case of `O=C(Nc1ccc(Cl)cc1)Nc1cccc(-c2c(Cl)cccc2Cl)c1`, the Emax at 10 µM on Cannabinoid receptor 1 [1] came out at 17%. The Imax at Cannabinoid receptor 2 [2] was less than 50%. The Emax on Cannabinoid receptor 2 [3] is less than 10%.
The like results for `CC(C)(C)c1cc(-c2cccc(NC(=O)Nc3ccc(Cl)cc3)c2)cc(C(C)(C)C)c1` were, in that order, 10%, less than 50% and less than 10%.
With `O=C(Nc1ccc(Cl)cc1)Nc1cccc(-c2cccc(-c3ccccc3)c2)c1`, the Emax at 10 µM on Cannabinoid receptor 1 [1] came out at 1%. The Imax on Cannabinoid receptor 2 [2] is less than 50%. At Cannabinoid receptor 2 [3], the Emax was less than 10%.
The IC50 is the concentration that gives 50% inhibition. Regarding `O=C(Nc1ccc(Cl)cc1)Nc1cccc(-c2ccc(-c3ccccc3)cc2)c1`, the Emax at 10 µM at Cannabinoid receptor 1 [1] stood at 0%. For the same molecule, the IC50 at Cannabinoid receptor 1 [4] is more than 10 µM. In addition, the Imax at Cannabinoid receptor 2 [2] was less than 50%. For the same molecule, the Emax at Cannabinoid receptor 2 [3] was less than 10%.
Consider `O=C(Nc1ccc(Cl)cc1)Nc1cccc(-c2ccc3occc3c2)c1`, for which, at Cannabinoid receptor 1 [1], the Emax at 10 µM is 1%. Also, the Imax at Cannabinoid receptor 2 [2] was less than 50%. Also, the Emax on Cannabinoid receptor 2 [3] was less than 10%.
On to `O=C(Nc1ccc(Cl)cc1)Nc1cccc(-c2cccc([N+](=O)[O-])c2)c1`, for which the Emax at 10 µM on Cannabinoid receptor 1 [1] came to 17%. Besides, at Cannabinoid receptor 2 [5], the IC50 is more than 10 µM. Also, the Emax on Cannabinoid receptor 2 [3] is less than 10%.
On to `O=C(Nc1ccc(Cl)cc1)Nc1cccc(-c2ccc3ccccc3n2)c1`, for which the Emax at 10 µM at Cannabinoid receptor 1 [1] came to 5%. On Cannabinoid receptor 2 [2], the Imax is less than 50%. Besides, the Emax on Cannabinoid receptor 2 [3] was less than 10%.
The like results for `O=C(Nc1ccc(Cl)cc1)Nc1cccc(-c2ccccc2)c1` were, in that order, 5%, less than 50% and less than 10%.
On to `O=C(Nc1ccc(Cl)cc1)Nc1cccc(-c2ccc(Cl)c(Cl)c2)c1`, for which the Emax at 10 µM at Cannabinoid receptor 1 [1] was found to be 20%. Further, the IC50 at Cannabinoid receptor 2 [5] is more than 10 µM. Moreover, at Cannabinoid receptor 2 [3], the Emax was less than 10%.
With `O=C(Nc1ccc(Cl)cc1)Nc1cccc(-c2ccc(F)cc2)c1`, the Activity in [6] stood at 215%. Also, the inhibition result in [7] was “Dose-dependent effect”. Further, the t1/2 in the series with Liver [8] is more than 300 min. The Emax at 10 µM at Cannabinoid receptor 1 [1] amounted to 9%. Further, on Cannabinoid receptor 1 [9], the inhibition result is “Active”. For the same molecule, the CLH with Liver [10] was less than 4.6 µL/min/mg. Moreover, at Cannabinoid receptor 2 [5], the IC50 is more than 10 µM. Also, the outcome in the series with Rattus norvegicus [11] was Active. Moreover, the Emax on Cannabinoid receptor 2 [3] is less than 10%.
The term half-life denotes the time needed for the level to fall by half in the phase considered. For the molecule `O=C(Nc1ccc(Cl)cc1)Nc1cccc(-c2cccc(N3CCCC3)n2)c1`, the IC50 at Cannabinoid receptor 1 [12] was 0.042 to 0.074 µM; on Cannabinoid receptor 2 [5], more than 10 µM. Also, in [13], the half-life was 13 to 13.4 min. Besides, the maximal effect (Emax) at 10 µM at Cannabinoid receptor 1 [1] came to 28%. For the same molecule, the result in the series with Rattus norvegicus [14] was Active. Moreover, the CLH in the series on Liver [10] is 113.7 µL/min/mg. At Cannabinoid receptor 2 [3], the Emax is less than 10%.
Consider `COc1cccc(-c2cccc(NC(=O)Nc3ccc(Cl)cc3)c2)n1`, for which the Emax at 10 µM on Cannabinoid receptor 1 [1] turned out to be 2%. Moreover, on Cannabinoid receptor 2 [2], the Imax was less than 50%. Further, at Cannabinoid receptor 2 [3], the Emax is less than 10%.
In the case of `O=C(Nc1ccc(Cl)cc1)Nc1cccc(-c2ccc(F)cc2F)c1`, at Cannabinoid receptor 1 [1], the Emax at 10 µM turned out to be 9%. The Imax on Cannabinoid receptor 2 [2] was less than 50%. For the same molecule, the Emax at Cannabinoid receptor 2 [3] is less than 10%.
For `CC(C)Oc1cccc(-c2cccc(NC(=O)Nc3ccc(Cl)cc3)c2)c1`, at Cannabinoid receptor 2 [2], the Imax is less than 50%. The Emax on Cannabinoid receptor 2 [3] was less than 10%.
As for `Cc1cccc(-c2cccc(NC(=O)Nc3ccc(Cl)cc3)c2)c1`, the Imax at Cannabinoid receptor 2 [2] is less than 50%. For the same molecule, at Cannabinoid receptor 2 [3], the Emax is less than 10%.
In the case of `Cc1ccccc1-c1cccc(NC(=O)Nc2ccc(Cl)cc2)c1`, the Emax at 10 µM at Cannabinoid receptor 1 [1] was 6%. For the same molecule, at Cannabinoid receptor 2 [5], the IC50 is more than 10 µM. The Emax on Cannabinoid receptor 2 [3] is less than 10%.
On the same counts, the results for `O=C(Nc1ccc(Cl)cc1)Nc1cccc(-c2cncnc2)c1` are 9%, 3.4 µM and less than 10%.
On the same counts, the results for `O=C(Nc1ccc(Cl)cc1)Nc1cccc(-c2cnc3ccccc3c2)c1` are 3%, 4.1 µM and less than 10%.
Take `O=C(Nc1ccc(Cl)cc1)Nc1cccc(-c2ccc(C(=O)c3ccccc3)cc2)c1`: the Emax at 10 µM at Cannabinoid receptor 1 [1] was 13%. Further, on Cannabinoid receptor 2 [2], the Imax is less than 50%. The Emax at Cannabinoid receptor 2 [3] was less than 10%.
The like results for `Cc1ccnc(-c2cccc(NC(=O)Nc3ccc(Cl)cc3)c2)c1` were, in that order, 3%, less than 50% and less than 10%.
The like results for `CC(C)(C)c1ccc(-c2cccc(NC(=O)Nc3ccc(Cl)cc3)c2)cc1` were, in that order, 4%, less than 50% and less than 10%.
In the case of `O=C(Nc1ccc(Cl)cc1)Nc1cccc(-c2ccc3c(c2)OCO3)c1`, on Cannabinoid receptor 1 [1], the Emax at 10 µM turned out to be 10%. In addition, at Cannabinoid receptor 2 [2], the Imax was less than 50%. Besides, the Emax on Cannabinoid receptor 2 [3] is less than 10%.
The like results for `O=C(Nc1ccc(Cl)cc1)Nc1cccc(-c2cc(Cl)cc(Cl)c2)c1` were, in that order, 16%, less than 50% and less than 10%.
On the same counts, the results for `O=C(Nc1ccc(Cl)cc1)Nc1cccc(-c2ccc3ccccc3c2)c1` are 7%, less than 50% and less than 10%.
The like results for `O=C(Nc1ccc(Cl)cc1)Nc1cccc(-c2cccc(O)c2)c1` were, in that order, 10%, less than 50% and less than 10%.
For the molecule `O=C(Nc1ccc(Cl)cc1)Nc1cccc(-c2ccc(Cl)cc2)c1`, the Emax at 10 µM on Cannabinoid receptor 1 [1] amounted to 21%. Besides, the Imax on Cannabinoid receptor 2 [2] is less than 50%. In addition, the Emax at Cannabinoid receptor 2 [3] was less than 10%.
On the same counts, the results for `O=C(Nc1ccc(Cl)cc1)Nc1cccc(-c2ccc3c(c2)Cc2ccccc2-3)c1` are 0%, less than 50% and less than 10%.
For `O=C(Nc1ccc(Cl)cc1)Nc1cccc(-c2ccncc2)c1`, in the series on Liver [8], the t1/2 was found to be 41.9 min. The Emax at 10 µM at Cannabinoid receptor 1 [1] was 15%. For the same molecule, in the series with Liver [10], the CLH came to 33.1 µL/min/mg. Also, the Imax at Cannabinoid receptor 2 [2] is less than 50%. In addition, the Emax on Cannabinoid receptor 2 [3] is less than 10%.
Take `COc1cc(-c2cccc(NC(=O)Nc3ccc(Cl)cc3)c2)ccn1`: the Emax at 10 µM at Cannabinoid receptor 1 [1] came to 23%. Further, on Cannabinoid receptor 2 [2], the Imax is less than 50%. Moreover, the Emax at Cannabinoid receptor 2 [3] is less than 10%.
The like results for `O=C(Nc1ccc(Cl)cc1)Nc1cccc(-c2ccccn2)c1` were, in that order, 9%, less than 50% and less than 10%.
On the same counts, the results for `O=C(Nc1ccc(Cl)cc1)Nc1cccc(-c2cccnc2)c1` are 34%, less than 50% and less than 10%.
The like results for `COc1cccc(-c2cccc(NC(=O)Nc3ccc(Cl)cc3)c2)c1` were, in that order, 13%, less than 50% and less than 10%.

Values taken from ChEMBL document CHEMBL4038344, “Novel Diarylurea Based Allosteric Modulators of the Cannabinoid CB1 Receptor: Evaluation of Importance of 6-Pyrrolidinylpyridinyl Substitution” (J Med Chem, 2017).
